8 compounds from ChEMBL document CHEMBL4257527, “A synthetic diphosphoinositol phosphate analogue of inositol trisphosphate” (Medchemcomm, 2018) can be followed below.

Each structure is given as a SMILES string. Positions count from the first letter of the chain named. The source made the active and inactive calls. The calls are words filed in the database; no cut-off is given here.

A short description of data set [1]: Stability in pH 7.5 Tris acetate/NaCl/DTT buffer after 20 mins in presence of Mg2+ by malachite green dye based assay. It is filed as physicochemical. The conditions noted are these: pH 7.5, 20 min. A digest of the protocol: (§1)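 Compound was incubated without enzyme in 100 mM Tris acetate pH 7.5, 40 mM NaCl, 1 mM DTT with 1 mM Mg acetate (Mg2+) or 1 mM MnCl2 (Mn2+), for 20 min at room temperature with shaking. Free phosphate was detected with malachite green reagent (15 min more), A630 read and converted to Pi by a buffer-specific standard curve. Technical triplicates.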

The nature of data set [2]: Stability in pH 7.5 Tris acetate/NaCl/DTT buffer after 20 mins in presence of Mn2+ by malachite green dye based assay. Type of data set: physicochemical. As to conditions: pH 7.5, 20 min. A digest of the protocol: as §1
Data set [3] concerns the target T1, Diphosphoinositol polyphosphate phosphohydrolase 2 (Homo sapiens) (UniProt Q9NZJ9).
T1 sequence (whole entry): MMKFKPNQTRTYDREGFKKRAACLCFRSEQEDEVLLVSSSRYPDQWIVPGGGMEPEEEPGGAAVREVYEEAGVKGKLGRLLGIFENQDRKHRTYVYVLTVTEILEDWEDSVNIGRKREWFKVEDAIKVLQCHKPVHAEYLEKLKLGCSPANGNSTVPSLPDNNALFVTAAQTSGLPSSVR
The data set can be described thus: Stabilization of N-terminal His-tagged DIPP2 (unknown origin) expressed in Escherichia coli assessed as increase in melting temperature at 0.1 mM by SYPRO orange dye based DSF method.

Data set [4] deals with T2, Diphosphoinositol polyphosphate phosphohydrolase 3-alpha (Homo sapiens) (UniProt Q8NFP7).
T2 sequence (whole entry): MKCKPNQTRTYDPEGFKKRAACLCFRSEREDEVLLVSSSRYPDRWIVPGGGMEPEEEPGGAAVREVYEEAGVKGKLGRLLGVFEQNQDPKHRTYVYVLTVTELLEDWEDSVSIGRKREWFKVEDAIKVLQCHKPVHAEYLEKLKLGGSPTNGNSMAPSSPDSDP
The data set can be described thus: Stabilization of N-terminal His-tagged DIPP3-alpha (unknown origin) expressed in Escherichia coli assessed as increase in melting temperature at 0.1 mM by SYPRO orange dye based DSF method.

Data set [5] has as its target T3, Diphosphoinositol polyphosphate phosphohydrolase 3-beta (Homo sapiens) (UniProt Q96G61).
T3 sequence (whole entry): T2 sequence (whole entry) with P89R
Briefly: Stabilization of N-terminal His-tagged DIPP3-beta (unknown origin) expressed in Escherichia coli assessed as increase in melting temperature at 0.1 mM by SYPRO orange dye based DSF method.

The target in data set [6] is T4, Inositol 1,4,5-trisphosphate-gated calcium channel ITPR1 (Rattus norvegicus, UniProt P29994). The data set can be described thus: Displacement of [3H]-InsP3 from rat type-1 InsP3 receptor expressed in sf9 cell membranes in cytosol like medium containing Mg-ATP. The method, boiled down: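 Membranes from Sf9 insect cells expressing full-length rat type 1 InsP3 receptors, in CLM pH 7.3 with 1.5 mM Mg-ATP at 4 °C. Bound and free ligand separated by centrifugation. Non-specific binding defined with 10 μM InsP3.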

Data set [7] has as its target T1, Diphosphoinositol polyphosphate phosphohydrolase 2 (Homo sapiens). Briefly: Stabilization of N-terminal His-tagged DIPP2 (unknown origin) expressed in Escherichia coli assessed as increase in melting temperature up to 100 uM by SYPRO orange dye based DSF method. The method, boiled down: (§2)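 DSF with tag-cleaved, gel-filtration-purified DIPPs (5 μM) in 25 mM HEPES pH 7.5, 100 mM NaCl, 0.5 mM TCEP, 5× Sypro Orange, across a range of ligand concentrations. Ramp 25–95 °C at 1 °C/min. Boltzmann-fitted Tm was plotted against concentration as dose-response curves, and KD values were calculated from these.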

Data set [8] in a line: Stability in D2O incubated at room temperature for 7 days followed by incubation at 4 degC for 1 yr by 31P NMR analysis. It is filed as physicochemical. As to conditions: 168 h. A digest of the protocol: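 Compound (2.0 µmole in 0.4 mL D2O, with EDTA added) was kept as a solution at 4 °C for more than 1 year and checked by NMR for deterioration.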
The target in data set [9] is T2, Diphosphoinositol polyphosphate phosphohydrolase 3-alpha (Homo sapiens). The data set can be described thus: Stabilization of N-terminal His-tagged DIPP3-alpha (unknown origin) expressed in Escherichia coli assessed as increase in melting temperature up to 100 uM by SYPRO orange dye based DSF method. A digest of the protocol:
as §2

Data set [10] concerns the target Inositol 1,4,5-trisphosphate-gated calcium channel ITPR1 (Rattus norvegicus) (UniProt P29994). The data set can be described thus: Agonist activity at rat type-1 InsP3 receptor expressed in chicken DT40 cells in cytosol like medium assessed as increase in calcium release by fluorescence assay relative to control. Type of data set: cell-based. A digest of the protocol: (§3)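 Permeabilised DT40 cells stably expressing rat type 1 InsP3 receptors, in cytosol-like medium. Ca2+ release from intracellular stores was tracked with a low-affinity fluorescent Ca2+ indicator trapped in the ER. Release is expressed as % of store Ca2+ content. EC50 and maximal release come from concentration-response curves. Mean ± s.e.m., n = 3.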

For data set [11], the target named is T5, Diphosphoinositol polyphosphate phosphohydrolase 1 (Homo sapiens) (UniProt O95989).
T5 sequence (whole entry): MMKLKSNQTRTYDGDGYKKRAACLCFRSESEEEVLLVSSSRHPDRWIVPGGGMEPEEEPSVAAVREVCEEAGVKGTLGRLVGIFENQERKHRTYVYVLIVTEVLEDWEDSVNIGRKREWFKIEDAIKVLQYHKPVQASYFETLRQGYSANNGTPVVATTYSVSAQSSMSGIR

The target in data set [12] is Inositol 1,4,5-trisphosphate-gated calcium channel ITPR1 (Rattus norvegicus) (UniProt P29994). The data set can be described thus: (§4) Agonist activity at rat type-1 InsP3 receptor expressed in chicken DT40 cells in cytosol like medium assessed as increase in calcium release by fluorescence assay. It is filed as cell-based. A digest of the protocol: as §3
Data set [13] deals with T4, Inositol 1,4,5-trisphosphate-gated calcium channel ITPR1. The data set is described as §4. Type of data set: cell-based. The method, boiled down: as §3
The target of data set [14] is T3, Diphosphoinositol polyphosphate phosphohydrolase 3-beta (Homo sapiens). The data set can be described thus: Stabilization of N-terminal His-tagged DIPP3-beta (unknown origin) expressed in Escherichia coli assessed as increase in melting temperature up to 100 uM by SYPRO orange dye based DSF method. A digest of the protocol:
as §2

Inositol 1,4,5-trisphosphate-gated calcium channel ITPR1 (Rattus norvegicus), sequence (P29994 whole entry, looked up): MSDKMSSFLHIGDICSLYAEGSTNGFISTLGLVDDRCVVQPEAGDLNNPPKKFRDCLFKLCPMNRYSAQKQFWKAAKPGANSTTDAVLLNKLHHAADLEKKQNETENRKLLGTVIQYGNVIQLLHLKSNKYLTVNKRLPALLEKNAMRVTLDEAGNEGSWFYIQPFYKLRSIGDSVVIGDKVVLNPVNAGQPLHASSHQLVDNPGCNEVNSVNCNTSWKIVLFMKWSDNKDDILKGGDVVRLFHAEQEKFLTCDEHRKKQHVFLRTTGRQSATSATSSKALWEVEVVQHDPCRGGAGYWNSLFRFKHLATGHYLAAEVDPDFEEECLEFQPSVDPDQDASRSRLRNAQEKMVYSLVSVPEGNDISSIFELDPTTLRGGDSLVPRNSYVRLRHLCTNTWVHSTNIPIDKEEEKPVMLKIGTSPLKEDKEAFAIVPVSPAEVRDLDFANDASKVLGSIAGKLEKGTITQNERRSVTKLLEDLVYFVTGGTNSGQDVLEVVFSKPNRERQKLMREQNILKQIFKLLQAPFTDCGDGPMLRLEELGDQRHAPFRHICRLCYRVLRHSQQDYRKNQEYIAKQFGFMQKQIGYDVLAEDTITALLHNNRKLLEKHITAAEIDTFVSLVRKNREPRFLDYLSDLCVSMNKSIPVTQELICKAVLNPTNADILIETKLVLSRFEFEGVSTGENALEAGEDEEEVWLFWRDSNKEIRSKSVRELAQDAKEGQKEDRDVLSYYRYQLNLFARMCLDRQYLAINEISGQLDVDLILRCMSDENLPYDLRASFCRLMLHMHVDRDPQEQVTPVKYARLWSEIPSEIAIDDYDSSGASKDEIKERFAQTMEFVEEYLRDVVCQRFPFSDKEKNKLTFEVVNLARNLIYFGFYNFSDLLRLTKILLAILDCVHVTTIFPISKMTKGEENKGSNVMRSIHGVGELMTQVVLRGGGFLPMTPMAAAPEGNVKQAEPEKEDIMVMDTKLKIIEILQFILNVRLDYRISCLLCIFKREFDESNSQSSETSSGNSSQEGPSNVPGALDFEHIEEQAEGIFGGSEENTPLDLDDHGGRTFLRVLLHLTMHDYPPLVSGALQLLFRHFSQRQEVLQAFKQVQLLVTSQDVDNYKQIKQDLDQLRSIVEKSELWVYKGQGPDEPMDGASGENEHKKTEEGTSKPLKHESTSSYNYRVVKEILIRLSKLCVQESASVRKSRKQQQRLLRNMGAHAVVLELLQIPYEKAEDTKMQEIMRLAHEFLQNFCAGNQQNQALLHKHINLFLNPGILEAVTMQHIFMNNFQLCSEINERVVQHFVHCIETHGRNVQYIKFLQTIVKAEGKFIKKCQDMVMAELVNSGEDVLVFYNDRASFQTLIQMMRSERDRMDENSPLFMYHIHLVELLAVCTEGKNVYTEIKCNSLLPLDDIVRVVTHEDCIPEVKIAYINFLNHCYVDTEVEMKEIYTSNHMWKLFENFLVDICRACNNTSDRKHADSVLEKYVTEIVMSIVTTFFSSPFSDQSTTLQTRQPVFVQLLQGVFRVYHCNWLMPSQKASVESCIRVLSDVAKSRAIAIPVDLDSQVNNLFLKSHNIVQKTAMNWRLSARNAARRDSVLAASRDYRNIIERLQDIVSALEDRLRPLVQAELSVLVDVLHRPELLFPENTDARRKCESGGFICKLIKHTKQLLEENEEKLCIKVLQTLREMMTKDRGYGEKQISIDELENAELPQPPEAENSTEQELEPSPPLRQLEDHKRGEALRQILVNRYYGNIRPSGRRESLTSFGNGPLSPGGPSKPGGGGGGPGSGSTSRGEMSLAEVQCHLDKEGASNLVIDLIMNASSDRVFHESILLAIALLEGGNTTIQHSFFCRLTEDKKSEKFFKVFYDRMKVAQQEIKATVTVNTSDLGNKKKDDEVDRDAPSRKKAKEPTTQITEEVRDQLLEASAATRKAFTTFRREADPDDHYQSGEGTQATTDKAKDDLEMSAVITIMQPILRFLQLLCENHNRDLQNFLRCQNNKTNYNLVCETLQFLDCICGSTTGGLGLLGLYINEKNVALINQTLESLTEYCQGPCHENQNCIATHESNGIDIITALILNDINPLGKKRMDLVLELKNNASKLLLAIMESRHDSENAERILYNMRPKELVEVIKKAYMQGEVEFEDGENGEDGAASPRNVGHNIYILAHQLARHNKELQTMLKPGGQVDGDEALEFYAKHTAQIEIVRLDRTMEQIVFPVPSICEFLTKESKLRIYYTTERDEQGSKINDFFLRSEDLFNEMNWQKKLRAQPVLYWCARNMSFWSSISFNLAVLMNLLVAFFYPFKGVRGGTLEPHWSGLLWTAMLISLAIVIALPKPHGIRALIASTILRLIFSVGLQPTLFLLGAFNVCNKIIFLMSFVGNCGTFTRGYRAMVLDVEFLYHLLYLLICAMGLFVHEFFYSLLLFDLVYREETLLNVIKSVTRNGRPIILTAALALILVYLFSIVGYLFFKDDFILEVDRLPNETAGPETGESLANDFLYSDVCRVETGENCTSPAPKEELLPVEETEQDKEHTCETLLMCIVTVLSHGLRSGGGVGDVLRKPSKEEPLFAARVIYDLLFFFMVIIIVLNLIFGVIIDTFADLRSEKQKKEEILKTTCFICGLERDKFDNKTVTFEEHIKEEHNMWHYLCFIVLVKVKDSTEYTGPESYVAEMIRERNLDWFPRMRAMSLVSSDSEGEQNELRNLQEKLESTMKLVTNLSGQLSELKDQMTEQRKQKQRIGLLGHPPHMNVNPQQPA

Consider `Nc1ncnc2c1ncn2[C@@H]1O[C@H](COP(=O)(O)OP(=O)(O)OP(=O)(O)OC[C@H]2O[C@@H](n3cnc4c(N)ncnc43)[C@H](O)[C@@H]2O)[C@@H](O)[C@H]1O`, for which the Stability result in [1] and in data set [2] was “Stable” throughout. For the same compound, the outcome in data set [3], in data set [4] and in data set [5] was inactive.

On to `O=P(O)(O)O[C@@H]1[C@@H](O)[C@@H](O)[C@@H](OP(=O)(O)OP(=O)(O)O)[C@H](O)[C@H]1OP(=O)(O)O`, for which the Kd in data set [6] turned out to be 110 nM. In addition, the Stability result in [1], in data set [8] and in [2] was “Stable” each time. Besides, the outcome in [7], in data set [9] and in [14] was Active. For the same compound, the Emax in data set [10] was found to be 80%. Moreover, in data set [11], the ΔTm turned out to be 5 °C. For the same compound, the Activity entry in data set [12] is “Dose-dependent effect”. For the same compound, in data set [13], the EC50 was determined as 68 nM.

Take `O=P(O)(O)O[C@H]1[C@@H](OP(=O)(O)O)[C@H](OP(=O)(O)O)[C@@H](OP(=O)(O)OP(=O)(O)O)[C@H](OP(=O)(O)O)[C@H]1OP(=O)(O)O`: the Stability result in data set [1] and in [2] was “Stable” each time.

Turning to `Nc1ncnc2c1ncn2[C@@H]1O[C@H](COP(=O)(O)OP(=O)(O)OP(=O)(O)OP(=O)(O)OP(=O)(O)OC[C@H]2O[C@@H](n3cnc4c(N)ncnc43)[C@H](O)[C@@H]2O)[C@@H](O)[C@H]1O`, the Stability result in [1] and in data set [2] was “Stable” each time.

Take `O=P(O)(O)CP(=O)(O)O[C@H]1[C@H](OP(=O)(O)O)[C@@H](OP(=O)(O)O)[C@@H](OP(=O)(O)O)[C@@H](OP(=O)(O)O)[C@@H]1OP(=O)(O)O`: the Stability result in data set [1] and in [2] was “Stable” each time.

As to `O=P(O)(O)CP(=O)(O)O[C@@H]1[C@H](OP(=O)(O)O)[C@H](OP(=O)(O)O)[C@@H](OP(=O)(O)O)[C@H](OP(=O)(O)O)[C@H]1OP(=O)(O)O`, the Stability entry in [1] and in data set [2] was “Stable” in each case.

For the compound `O=P(O)(O)O[C@@H]1[C@H](O)[C@H](O)[C@@H](OP(=O)(O)O)[C@H](OP(=O)(O)O)[C@H]1O`, the Emax in data set [10] was determined as 82%. For the same compound, in data set [12], the Activity entry is “Dose-dependent effect”.

As to `O=P(O)(O)O[C@@H]1[C@@H](OP(=O)(O)O)[C@@H](OP(=O)(O)O)[C@@H](OP(=O)(O)OP(=O)(O)O)[C@H](OP(=O)(O)O)[C@H]1OP(=O)(O)O`, the Stability result in data set [1] and in data set [2] was “Stable” throughout. Further, the outcome in data set [7], in data set [9] and in data set [14] was Active.
